Assay results: ChEMBL document CHEMBL1649139, “A novel gene, erm(41), confers inducible macrolide resistance to clinical isolates of Mycobacterium abscessus but is absent from Mycobacterium chelonae” (2009)
Values after ≈ are worked out from the molar mass of the structure shown.

Key:
Format in all cases: functional
[1] = test system: Mycobacteroides abscessus; experiment: Antimicrobial activity against Mycobacterium abscessus isolate MC879-2 at day 7 preincubated with 0.1 ug/ml erythromycin for 3 days by broth microdilution method
[2] = test system: Mycobacteroides abscessus; experiment: Antimicrobial activity against Mycobacterium abscessus isolate MC879-2 at day 9 preincubated with 0.1 ug/ml erythromycin for 3 days by broth microdilution method
[3] = test system: Mycobacteroides abscessus; experiment: Antimicrobial activity against Mycobacterium abscessus isolate MC1448 at day 7 preincubated with 0.1 ug/ml for 3 days by broth microdilution method
In short: (§1)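 Clarithromycin MIC by broth microdilution following CLSI guidelines. Before testing, organisms were preincubated for 3 days in medium alone or in clarithromycin or erythromycin (0.01–1 μg/ml), long enough for at least two generations judged by turbidity increase. MICs were read on day 3 and again on extended incubation out to day 14.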

[4] = test system: Mycobacteroides abscessus; experiment: Antimicrobial activity against Mycobacterium abscessus isolate MC879-2 at day 9 preincubated with 0.1 ug/ml for 3 days by broth microdilution method
[5] = test system: Mycobacteroides abscessus; experiment: Antimicrobial activity against Mycobacterium abscessus isolate MC879-2 at day 14 preincubated with 0.1 ug/ml for 3 days by broth microdilution method
[6] = test system: Mycolicibacterium smegmatis; experiment: Antimicrobial activity against Mycobacterium smegmatis transformed with erm allele Mycobacterium abscessus isolate MC720 preincubated with 2 ug/ml erythromycin for 20 to 24 hrs by broth microdilution method
[7] = test system: Mycolicibacterium smegmatis; experiment: Antimicrobial activity against Mycobacterium smegmatis transformed with erm allele Mycobacterium abscessus isolate MAB30 by broth microdilution method
[8] = test system: Mycolicibacterium smegmatis; experiment: Antimicrobial activity against Mycobacterium smegmatis transformed with erm allele Mycobacterium abscessus isolate MC1028 by broth microdilution method
[9] = test system: Mycobacteroides abscessus; experiment: Antimicrobial activity against Mycobacterium abscessus isolate MC720 at day 3 by broth microdilution method; conditions: isolate MC720, 72 h; in short: as §1
[10] = test system: Mycobacteroides abscessus; experiment: Antimicrobial activity against Mycobacterium abscessus isolate MC720 at day 5 by broth microdilution method; conditions: isolate MC720, 120 h; in short: as §1
[11] = test system: Mycobacteroides abscessus; experiment: Antimicrobial activity against Mycobacterium abscessus isolate MC958 at day 7 by broth microdilution method; conditions: isolate MC958, 168 h
In short: (§2)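 Clarithromycin MIC by broth microdilution following CLSI guidelines. Organisms were preincubated […], for 3 days before the assay. This allowed at least two generations, judged by the rise in turbidity. The MIC was read at the stated day, with incubation extended from day 3 to as long as 14 days.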

[12] = test system: Mycobacteroides abscessus; experiment: Antimicrobial activity against Mycobacterium abscessus isolate MC719 at day 7 by broth microdilution method; conditions: isolate MC719, 168 h
In short: (§3)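 Clinical M. abscessus isolates were preincubated for 3 days, either in medium alone or in clarithromycin or erythromycin at 0.01 to 1 μg/ml, allowing at least two generations of growth judged by turbidity. The clarithromycin MIC was then determined by CLSI-conforming broth microdilution, with plates read on day 3 and on extended incubation (days 5 to 14).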

[13] = test system: Mycobacteroides abscessus; experiment: Antimicrobial activity against Mycobacterium abscessus isolate MC723 at day 7 by broth microdilution method; conditions: isolate MC723, 168 h; in short: as §3
[14] = test system: Mycobacteroides abscessus; experiment: Antimicrobial activity against Mycobacterium abscessus isolate MC724 at day 7 by broth microdilution method; conditions: isolate MC724, 168 h; in short: as §3
[15] = test system: Mycobacteroides abscessus; experiment: Antimicrobial activity against Mycobacterium abscessus isolate MC879 at day 9 by broth microdilution method; conditions: isolate MC879, 216 h; in short: as §2
[16] = test system: Mycobacteroides abscessus; experiment: Antimicrobial activity against Mycobacterium abscessus isolate MC723 at day 9 by broth microdilution method; conditions: isolate MC723, 216 h; in short: as §1
[17] = test system: Mycobacteroides abscessus; experiment: Antimicrobial activity against Mycobacterium abscessus isolate MC723 at day 3 preincubated with 0.1 ug/ml erythromycin for 3 days by broth microdilution method; in short: as §1
[18] = test system: Mycobacteroides abscessus; experiment: Antimicrobial activity against Mycobacterium abscessus isolate MC1082 at day 3 by broth microdilution method; conditions: isolate MC1082, 72 h
In short: (§4)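 Clarithromycin MIC by CLSI-conforming broth microdilution. Before testing, cultures were preincubated for 3 days, either in medium alone or in clarithromycin or erythromycin (tested range 0.01–1 μg/ml). Preincubation ran for at least two generations, judged by turbidity increase. Plates were read on day 3 and on extended incubation at days 5 to 14.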

[19] = test system: Mycobacteroides abscessus; experiment: Antimicrobial activity against Mycobacterium abscessus isolate MC1028 at day 7 by broth microdilution method; conditions: isolate MC1028, 168 h; in short: as §4
[20] = test system: Mycobacteroides abscessus; experiment: Antimicrobial activity against Mycobacterium abscessus isolate MC1082 at day 7 by broth microdilution method; conditions: isolate MC1082, 168 h; in short: as §4
[21] = test system: Mycobacteroides abscessus; experiment: Antimicrobial activity against Mycobacterium abscessus isolate MC1028 at day 14 by broth microdilution method; conditions: isolate MC1028, 336 h; in short: as §4
[22] = test system: Mycobacteroides abscessus; experiment: Antimicrobial activity against Mycobacterium abscessus isolate MAB30 at day 7 preincubated with 0.1 ug/ml erythromycin for 3 days by broth microdilution method; in short: as §4
[23] = test system: Mycobacteroides abscessus; experiment: Antimicrobial activity against Mycobacterium abscessus isolate MC719 at day 7 preincubated with 0.1 ug/ml erythromycin for 3 days by broth microdilution method; in short: as §1
[24] = test system: Mycobacteroides abscessus; experiment: Antimicrobial activity against Mycobacterium abscessus isolate MC879 at day 9 preincubated with 0.1 ug/ml erythromycin for 3 days by broth microdilution method
In short: (§5)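 To test inducible resistance, cultures were preincubated for 3 days in clarithromycin or erythromycin, within 0.01–1 μg/ml. The period was set so cultures passed at least two generations, judged by turbidity increase. Clarithromycin MIC was then determined by CLSI-conforming broth microdilution and read on the stated day, from day 3 up to 14.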

[25] = test system: Mycobacteroides abscessus; experiment: Antimicrobial activity against Mycobacterium abscessus isolate MAB30 at day 7 preincubated with 0.1 ug/ml for 3 days by broth microdilution method; in short: as §4
[26] = test system: Mycobacteroides abscessus; experiment: Antimicrobial activity against Mycobacterium abscessus isolate MC1028 at day 14 preincubated with 0.1 ug/ml for 3 days by broth microdilution method; in short: as §4
[27] = test system: Mycobacteroides abscessus; experiment: Antimicrobial activity against Mycobacterium abscessus isolate MC879-2 at day 3 by broth microdilution method; conditions: isolate MC879-2, 72 h
[28] = test system: Mycobacteroides abscessus; experiment: Antimicrobial activity against Mycobacterium abscessus isolate MC879-2 at day 9 by broth microdilution method; conditions: isolate MC879-2, 216 h
[29] = test system: Mycobacteroides abscessus; experiment: Antimicrobial activity against Mycobacterium abscessus isolate MC879-2 at day 14 by broth microdilution method; conditions: isolate MC879-2, 336 h
[30] = test system: Mycobacteroides abscessus; experiment: Antimicrobial activity against Mycobacterium abscessus isolate MC724 at day 14 preincubated with 0.1 ug/ml erythromycin for 3 days by broth microdilution method; in short: as §1
[31] = test system: Mycobacteroides abscessus; experiment: Antimicrobial activity against Mycobacterium abscessus isolate MC879 at day 3 preincubated with 0.1 ug/ml for 3 days by broth microdilution method; in short: as §5
[32] = test system: Mycobacteroides abscessus; experiment: Antimicrobial activity against Mycobacterium abscessus isolate MC958 at day 3 preincubated with 0.1 ug/ml for 3 days by broth microdilution method; in short: as §5
[33] = test system: Mycobacteroides abscessus; experiment: Antimicrobial activity against Mycobacterium abscessus isolate MC879 at day 5 preincubated with 0.1 ug/ml for 3 days by broth microdilution method; in short: as §5
[34] = test system: Mycobacteroides abscessus; experiment: Antimicrobial activity against Mycobacterium abscessus isolate MC723 at day 5 preincubated with 0.1 ug/ml for 3 days by broth microdilution method; in short: as §3
[35] = test system: Mycobacteroides abscessus; experiment: Antimicrobial activity against Mycobacterium abscessus isolate MC720 at day 9 preincubated with 0.1 ug/ml for 3 days by broth microdilution method; in short: as §1
[36] = test system: Mycobacteroides abscessus; experiment: Antimicrobial activity against Mycobacterium abscessus isolate MC719 at day 14 preincubated with 0.1 ug/ml for 3 days by broth microdilution method; in short: as §1

Q: Which MIC [1] does the source give for `CC[C@H]1OC(=O)[C@H](C)[C@@H](O[C@H]2C[C@@](C)(OC)[C@@H](O)[C@H](C)O2)[C@H](C)[C@@H](O[C@@H]2O[C@H](C)C[C@H](N(C)C)[C@H]2O)[C@](C)(OC)C[C@@H](C)C(=O)[C@H](C)[C@@H](O)[C@]1(C)O` [CLARITHROMYCIN] here?
A: The MIC was greater than 32 µg/mL.

Q: What about the MIC [2] of the same compound?
A: Its MIC is greater than 32 µg/mL.

Q: And the MIC [3]?
A: The MIC was greater than 32 µg/mL.

Q: What about the MIC [4] of the same compound?
A: The MIC was greater than 32 µg/mL.

Q: What about the MIC [5] of the same compound?
A: Its MIC is greater than 32 µg/mL.

Q: What about the MIC [6] of the same compound?
A: Its MIC is 16 µg/mL.

Q: What about the MIC [7] of the same compound?
A: Its MIC is no more than 0.5 µg/mL.

Q: What about the MIC [8] of the same compound?
A: Its MIC is no more than 0.5 µg/mL.

Q: And the MIC [9]?
A: The MIC was no more than 0.5 µg/mL.

Q: What about the MIC [10] of the same compound?
A: Its MIC is 1 µg/mL (≈ 1.34 µM).

Q: What about the MIC [11] of the same compound?
A: The MIC was 8 µg/mL (≈ 10.7 µM).

Q: And the MIC [12]?
A: The MIC was 8 µg/mL (≈ 10.7 µM).

Q: What about the MIC [13] of the same compound?
A: Its MIC is 8 µg/mL (≈ 10.7 µM).

Q: And the MIC [14]?
A: Its MIC is 8 µg/mL (≈ 10.7 µM).

Q: What about the MIC [15] of the same compound?
A: Its MIC is greater than 32 µg/mL.

Q: What about the MIC [16] of the same compound?
A: The MIC was greater than 32 µg/mL.

Q: What about the MIC [17] of the same compound?
A: Its MIC is no more than 0.5 µg/mL.

Q: What about the MIC [18] of the same compound?
A: Its MIC is no more than 0.5 µg/mL.

Q: What about the MIC [19] of the same compound?
A: Its MIC is no more than 0.5 µg/mL.

Q: What about the MIC [20] of the same compound?
A: The MIC was no more than 0.5 µg/mL.

Q: What about the MIC [21] of the same compound?
A: The MIC was no more than 0.5 µg/mL.

Q: What about the MIC [22] of the same compound?
A: Its MIC is no more than 0.5 µg/mL.

Q: And the MIC [23]?
A: Its MIC is greater than 32 µg/mL.

Q: What about the MIC [24] of the same compound?
A: Its MIC is greater than 32 µg/mL.

Q: What about the MIC [25] of the same compound?
A: The MIC was no more than 0.5 µg/mL.

Q: What about the MIC [26] of the same compound?
A: Its MIC is no more than 0.5 µg/mL.

Q: And the MIC [27]?
A: The MIC was greater than 32 µg/mL.

Q: What about the MIC [28] of the same compound?
A: Its MIC is greater than 32 µg/mL.

Q: What about the MIC [29] of the same compound?
A: Its MIC is greater than 32 µg/mL.

Q: And the MIC [30]?
A: Its MIC is greater than 32 µg/mL.

Q: What about the MIC [31] of the same compound?
A: Its MIC is no more than 0.5 µg/mL.

Q: What about the MIC [32] of the same compound?
A: Its MIC is no more than 0.5 µg/mL.

Q: And the MIC [33]?
A: Its MIC is 4 µg/mL (≈ 5.35 µM).

Q: What about the MIC [34] of the same compound?
A: Its MIC is 4 µg/mL (≈ 5.35 µM).

Q: What about the MIC [35] of the same compound?
A: The MIC was greater than 32 µg/mL.

Q: And the MIC [36]?
A: The MIC was greater than 32 µg/mL.
